These results are taken from ChEMBL document CHEMBL3621150, “Characterization of 2,4-Diamino-6-oxo-1,6-dihydropyrimidin-5-yl Ureido Based Inhibitors of Trypanosoma brucei FolD and Testing for Antiparasitic Activity” (J Med Chem, 2015).

Molecules are shown by their SMILES. pIC50, pKi: −log10 of the molar value. Calls of active or inactive are those of the source. No cut-off for these calls is given here.

Data set [1] is described as follows: Selectivity index, ratio of IC50 for macrophages differentiated from human THP1 cells to IC50 for bloodstream form of Trypanosoma brucei brucei 427. In kind it is toxicity, cell-based, THP-1. To be noted: read-out: Ratio IC50. In short, it runs like this:
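Bloodstream-form T. b. brucei 427 in HMI-9 with 10% heat-inactivated FBS at 37 °C, 5% CO2: about 2,000 cells per well with serial drug dilutions for 72 h, then resazurin 45.5 μM for 4 h, fluorescence ex 528/em 590 nm. THP1-differentiated macrophages at 10⁵ cells/well: 72 h at 37 °C, MTT 4 h, A570 minus 660 nm versus untreated. Both IC50s by linear regression.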

For a further data set, the system named is THP-1. Briefly: Cytotoxicity against macrophages differentiated from human THP1 cells assessed as cell viability after 72 hrs by MTT assay. The format is cell-based. The following applies: THP-1, 72 h. The method in brief:
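THP1-differentiated macrophages, 10⁵ cells/well, adhered overnight, then exposed to a compound concentration range for 72 h at 37 °C. MTT at 0.5 mg/mL added for 4 h in the dark, and formazan dissolved in isopropanol. Absorbance read at 570 nm with 660 nm background. Viability given relative to untreated cells, and IC₅₀ from linear regression.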
(In general: Tetrazolium dyes change colour on reduction, which living cells bring about.)

Data set [2] in a line: Inhibition of Trypanosoma brucei FolD dehydrogenase activity assessed as formation of 5,10-CH=THF from 5,10-CH2-THF after 5 mins by spectrophotometric analysis. In short, it runs like this:
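Recombinant T. brucei FolD from E. coli BL21 (DE3), Ni²⁺-affinity purified. Assay at 27 °C in 25 mM MOPS pH 7.3 with 30 mM 2-mercaptoethanol, 35 μM mTHF and 1 mM NADP⁺, started with NADP⁺. Reaction stopped at 5 min with an equal volume of 1 M HCl, product read at 350 nm (ε 24.9 mM⁻¹ cm⁻¹). Compounds from 10 mM DMSO stocks, first tested at 0–50–100 μM. Data fitted to a competitive model by linear regression.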

Data set [3] is described as follows: Competitive inhibition of Pseudomonas aeruginosa FolD dehydrogenase activity.
Data set [4] in a line: Competitive inhibition of recombinant Leishmania major hexahistidine-tagged FolD dehydrogenase activity expressed in Escherichia coli by Michaelis-Menten plot analysis in presence of 5,10-CH2-THF.
Data set [5] concerns Trypanosoma brucei brucei. Briefly: Antiparasitic activity against bloodstream form of Trypanosoma brucei brucei 427 […] assessed as growth inhibition after 72 hrs by Alamar Blue assay. In kind it is functional, organism-based. To be noted: for pIC50: Trypanosoma brucei, 427, 72 h, read-out: IC50.

In general, pIC50 refers to the negative decadic logarithm of the IC50, by convention in mol/L. One may read the pKi as the negative decadic logarithm of the Ki, by convention in mol/L. Consider `Nc1nc2c(c(=O)[nH]1)N1C(=O)N(c3ccc(C(=O)NC(CCC(=O)O)C(=O)O)cc3)CC1CN2` (stereo unspecified), for which the selectivity ratio in data set [1] came out at 1.8. In addition, the pIC50 in the data set with THP-1 was 3.99; in data set [2], 4.70; in data set [5] it was 4.24. Moreover, the pKi is 5.07 in data set [2], 7.52 in data set [3] and 6.98 in data set [4].
As to `Nc1nc(N)c(NC(=O)Nc2ccc(C(=O)N[C@@H](Cc3ccc(O)cc3)C(=O)O)cc2)c(=O)[nH]1`, the pIC50 in the data set on THP-1 was 4.11. In data set [2], the pIC50 was 5.03 and the pKi was 5.14. Further, the IC50 result in data set [5] is given as “Not Active”.
As to `Nc1nc(N)c(NC(=O)Nc2ccc(C(=O)O)cc2)c(=O)[nH]1`, the selectivity ratio in data set [1] was determined as 1.3. The figures for the negative logarithm of the IC50 (pIC50) (with THP-1; in data set [2]; in data set [5]) were 4.01, 4.08 and 4.13, respectively.
On to `Nc1nc(N)c(NC(=O)Nc2ccc(C(=O)N[C@@H](CCCC(=O)O)C(=O)O)cc2)c(=O)[nH]1`, for which the pIC50 in the data set on THP-1 was 4.05. Also, in data set [2], the pIC50 was 6.00 and the pKi was 6.32. Also, the IC50 entry in data set [5] is reported as “Not Active”.
Consider `Nc1nc(N)c(NC(=O)Nc2ccc(C(=O)NCCCC(=O)O)cc2)c(=O)[nH]1`, for which, in the data set with THP-1, the negative logarithm of the IC50 (pIC50) was 4.01. Besides, in data set [2], the negative-log IC50 (pIC50) is 3.67 and the pKi is 3.77. Further, the IC50 result in data set [5] was “Not Active”.
As for `CCOC(=O)CC[C@H](NC(=O)c1ccc(NC(=O)Nc2c(N)nc(N)[nH]c2=O)cc1)C(=O)OCC`, the selectivity ratio in data set [1] came out at 2.2. Also, the figures for the negative logarithm of the IC50 (pIC50) (in the data set with THP-1; in data set [2]; in data set [5]) were 3.69, 3.60 and 4.04, respectively.
`Nc1nc(N)c(NC(=O)Nc2ccc(C(=O)N[C@@H](Cc3ccccc3)C(=O)O)cc2)c(=O)[nH]1`: the pIC50 with THP-1 is 4.03. Moreover, in data set [2], the negative-log IC50 (pIC50) was 5.96 and the negative-log Ki (pKi) was 6.27. The IC50 result in data set [5] is “Not Active”.
With `C[C@H](NC(=O)c1ccc(NC(=O)Nc2c(N)nc(N)[nH]c2=O)cc1)C(=O)O`, the negative-log IC50 (pIC50) in the data set on THP-1 is 3.95. For the same compound, in data set [2], the pIC50 is 5.20 and the pKi was 5.49. Further, the IC50 result in data set [5] was “Not Active”.
Consider `Nc1nc(N)c(NC(=O)Nc2ccc(C(=O)N[C@@H](CCC(=O)O)C(=O)O)cc2)c(=O)[nH]1`, for which the selectivity ratio in data set [1] amounted to 4. Moreover, the negative-log IC50 (pIC50) with THP-1 was 3.71; in data set [2], 5.66; in data set [5], 4.31. Further, the pKi in data set [2] was 5.96.
As to `CCOC(=O)c1ccc(NC(=O)Nc2c(N)nc(N)[nH]c2=O)cc1`, the selectivity ratio in data set [1] amounted to 1.1. In addition, the results for the pIC50 (with THP-1; in data set [2]; in data set [5]) were 4.01, 3.60 and 4.05, respectively.
`Cc1ccc(C(=O)Nc2ccc(S(=O)(=O)O)c3cc(S(=O)(=O)O)cc(S(=O)(=O)O)c23)cc1NC(=O)c1cccc(NC(=O)Nc2cccc(C(=O)Nc3cc(C(=O)Nc4ccc(S(=O)(=O)O)c5cc(S(=O)(=O)O)cc(S(=O)(=O)O)c45)ccc3C)c2)c1`: the “growth inhibition (GI)” value in data set [5] is “Active”.
For `N=C(N)c1ccc(OCCCCCOc2ccc(C(=N)N)cc2)cc1` [PENTAMIDINE], the negative logarithm of the IC50 (pIC50) in data set [5] was 8.80.
